Data: ChEMBL document CHEMBL4613269, “2-((4-Arylpiperazin-1-yl)methyl)benzonitrile Derivatives as Orally Available Inhibitors of Hepatitis C Virus with a Novel Mechanism of Action” (J Med Chem, 2020)
The source made the active and inactive calls. No cut-off for these calls is given here.

Experiments:
Hepatitis C virus [1] = experiment: Antiviral activity against HCV with wild type glycoprotein E1 infected in human Huh7.5 cells assessed as reduction in viral RNA levels incubated for 72 hrs by qRT-PCR analysis; assay type: functional, organism-based, Hepacivirus hominis; conditions: Huh7.5, 72 h
How it was run: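 Huh7.5 cells seeded 24 h, then infected with wild-type (or mutant) HCV with compound added at the same time. Incubated 72 h. Intracellular HCV RNA measured by qRT-PCR, 2^-ΔCt method, normalized to GAPDH. Eight-step 1:5 serial dilutions in triplicate; EC50 by Reed & Muench; three independent experiments.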

Hepatitis C virus [2] = experiment: Antiviral activity against HCV GS4.3 infected in human Huh7.5 cells assessed as reduction in viral NS3 protein levels at 0.1 to 5 uM incubated for 14 days by Western blot assay; assay type: functional, organism-based; conditions: Hepacivirus hominis
[3] = Selectivity index, ratio of CC50 for cytotoxicity in African green monkey Vero cells to EC50 for Antiviral activity against Coxsackievirus B3 infected in Vero cells; assay type: toxicity, cell-based; conditions: read-out: Ratio CC50/EC50
[4] = Cytotoxicity in MDCK cells assessed as reduction in cell viability; assay type: cell-based, Canis lupus familiaris; conditions: dog
[5] = Cmax in Sprague-Dawley rat at 5 mg/kg, iv measured after 0.08 to 72 hrs post dose by LC-MS/MS analysis; assay type: ADME, organism-based; set-up: dose 5 mg/kg, route intravenous; conditions: in vivo
How it was run: (§1)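 Single dose to fasted (12 h) animals: oral gavage 15 mg/kg as suspension in 0.5% CMC-Na, or iv 5 mg/kg dissolved in citric acid buffer pH 5.0 with 2.5% DMSO. Jugular vein blood on heparin at 0.08 (iv only) to 72 h. Plasma assayed by LC-MS/MS; parameters from noncompartmental analysis.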

[6] = AUC (0 to 72 hrs) in beagle dog at 5 mg/kg, iv measured after 0.08 to 72 hrs post dose by LC-MS/MS analysis; assay type: ADME, organism-based, Canis lupus familiaris; set-up: time < 72 hr, dose 5 mg/kg, route intravenous; conditions: in vivo; how it was run: as §1
Hepatitis C virus [7] = experiment: Antiviral activity against HCV GS4.3 infected in human Huh7.5 cells assessed as […] at 0.008 to 1 uM incubated with drug for 2 hrs after viral infection and measured after 72 hrs by Western blot assay; assay type: functional, organism-based; conditions: Hepacivirus hominis
Zika virus = experiment: Antiviral activity against Zika virus infected in Vero E6 cells assessed as reduction in virus-induced cytopathic effect incubated for 96 hrs by CCK8 assay; assay type: functional, organism-based; conditions: Vero C1008, 96 h
Hepatitis C virus [8] = experiment: Synergistic antiviral activity against HCV infected in human Huh7.5 cells assessed as reduction in HCV core protein level by measuring (q) value at 0.1 uM in presence of 0.025 uM simeprevir incubated for 72 hrs by Western blot assay based Webb method relative to control; assay type: functional, Hepacivirus hominis
How it was run: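 Huh7.5 cells in 6-well plates were infected with HCV in the presence of 0.1 μM test compound combined with simeprevir 0.025 μM, sofosbuvir 0.1 μM or daclatasvir 0.016 nM. Western blot at 72 h gave HCV core protein relative to actin, normalized to control. q calculated by Webb's method (q<1 antagonism, =1 addition, >1 synergy); over 3 independent experiments.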

[9] = Drug level in beagle dog at 15 mg/kg, po measured after 24 hrs post dose by LC-MS/MS analysis; assay type: ADME, organism-based, Canis lupus familiaris; conditions: in vivo, read-out: Drug uptake; how it was run: as §1
[10] = AUC (0 to 72 hrs) in beagle dog at 15 mg/kg, po measured after 0.08 to 72 hrs post dose by LC-MS/MS analysis; assay type: ADME, organism-based, Canis lupus familiaris; set-up: time < 72 hr, dose 15 mg/kg, route oral; conditions: in vivo; how it was run: as §1
Hepatitis C virus [11] = experiment: Antiviral activity against HCV expressing NS3 A156T mutant by qRT-PCR analysis based by Reed-Muench method; assay type: functional, organism-based, Hepacivirus hominis
How it was run: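 Huh7.5 cells seeded at 3×10^4/cm², infected 24 h later with wild-type or mutant HCV stock while compound or solvent was added at the same time. Intracellular HCV RNA measured by qRT-PCR at 72 h, normalised to GAPDH, 2^-ΔCT method. EC50 by Reed & Muench from eight-step 1:5 serial dilutions, triplicate wells.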

Hepatitis C virus [12] = experiment: Antiviral activity against HCV GS4.3 infected in human Huh7.5 cells assessed as […] at 0.008 to 1 uM simultaneously treated with viral infection and measured after 72 hrs by Western blot assay; assay type: functional, organism-based; conditions: Hepacivirus hominis
[13] = Toxicity in Kunming mouse assessed as induction of mortality at 250 to 1000 mg/kg dosed via single oral gavage and measured on day 7 post treatment; assay type: organism-based; conditions: in vivo
How it was run: (§2)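 Kunming mice, 4 groups of n = 6 (3 male, 3 female). Fasted from 12 h before to 1 h after dosing. Single oral gavage of 250, 500 or 1000 mg/kg suspended in 0.5% CMC-Na, or vehicle alone. Followed for 7 days: survival, body weight before and at day 7. Day-7 blood taken for AST, ALT, urea nitrogen and creatinine.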

[14] = Clearance in Sprague-Dawley rat at 5 mg/kg, iv measured after 0.08 to 72 hrs post dose by LC-MS/MS analysis; assay type: ADME, organism-based; conditions: in vivo; how it was run: as §1
[15] = AUC (0 to 72 hrs) in Sprague-Dawley rat at 15 mg/kg, po measured after 0.08 to 72 hrs post dose by LC-MS/MS analysis; assay type: ADME, organism-based; set-up: dose 15 mg/kg, time < 72 hr, route oral; conditions: in vivo; how it was run: as §1
[16] = Apparent Volume of distribution in beagle dog at 5 mg/kg, iv measured after 0.08 to 72 hrs post dose by LC-MS/MS analysis; assay type: ADME, organism-based, Canis lupus familiaris; conditions: in vivo, read-out: Vz; how it was run: as §1
Hepatitis C virus [17] = experiment: Antiviral activity against HCV genotype 2a pseudoparticle infected in human Huh7.5 cells assessed as reduction in viral replication; assay type: functional, organism-based; conditions: Hepacivirus hominis; subtype 2a
How it was run: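 Genotype 1b or 2a HCV pseudoparticles made by co-transfecting HEK 293T cells with envelope and luciferase-reporter HIV plasmids; input standardized by luciferase. Huh7.5 cells co-incubated with compound and HCVpp for 4 h at 37°C, washed, then luciferase read at 72 h.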

[18] = Tmax in Sprague-Dawley rat at 15 mg/kg, po measured after 0.08 to 72 hrs post dose by LC-MS/MS analysis; assay type: ADME, organism-based; conditions: in vivo
[19] = Cmax in Sprague-Dawley rat at 15 mg/kg, po measured after 0.08 to 72 hrs post dose by LC-MS/MS analysis; assay type: ADME, organism-based; set-up: dose 15 mg/kg, route oral; conditions: in vivo; how it was run: as §1
[20] = Drug level in beagle dog at 15 mg/kg, po measured after 72 hrs post dose by LC-MS/MS analysis; assay type: ADME, organism-based, Canis lupus familiaris; conditions: in vivo, read-out: Drug uptake; how it was run: as §1
[21] = Selectivity index, ratio of CC50 for cytotoxicity in human Huh7.5 cells assessed as reduction in cell viability incubated for 96 hrs by MTT assay to EC50 antiviral activity against HCV J6/JFH/JC1 infected in human Huh7.5 cells assessed as reduction in viral RNA levels incubated for 72 hrs by qRT-PCR analysis; assay type: toxicity, cell-based; conditions: read-out: Ratio CC50/EC50
How it was run: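 Selectivity index = CC50/EC50. CC50: Huh7.5 cells seeded at 3×10^4/cm², medium with compound added at 24 h, MTT read at 96 h. EC50: HCVcc-infected Huh7.5 cells treated for 72 h, HCV RNA by qRT-PCR normalised to GAPDH. Serial 1:5 dilutions in eight steps, Reed & Muench calculation, means ± SD of three independent experiments.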

[22] = Toxicity in Kunming mouse assessed as effect on […] level at 250 to 1000 mg/kg dosed via single oral gavage and measured on day 7 post treatment; assay type: organism-based; conditions: in vivo; how it was run: as §2
[23] = Half life in Sprague-Dawley rat at 15 mg/kg, po measured after 0.08 to 72 hrs post dose by LC-MS/MS analysis; assay type: ADME, organism-based; conditions: in vivo; how it was run: as §1
[24] = Bioavailability in Sprague-Dawley rat at 5 mg/kg, iv measured after 0.08 to 72 hrs post dose by LC-MS/MS analysis; assay type: ADME, organism-based; conditions: in vivo; how it was run: as §1

With CN(C)CCN(C)c1ccc(C#N)c(CN2CCN(c3ccc(Cl)cc3)CC2)c1 the EC50 (Hepatitis C virus [1]) was 0.006 µM, the Activity (Hepatitis C virus [2]) was “inactive” and the selectivity ratio [3] was 3. The CC50 [4] was 4.28 µM, the Cmax [5] was 0.617 µg/mL and the AUC(0-t) at 72 h [6] was 1.07 µg·h/mL. For the same molecule, the Activity (Hepatitis C virus [7]) was “Active”, the EC50 (Zika virus) was 5.15 µM and the Ratio (Hepatitis C virus [8]) was 1.05. For the same molecule, the concentration at 24 h [9] was 0.0156 µg/mL, the AUC(0-t) at 72 h [10] was 1.28 µg·h/mL and the EC50 (Hepatitis C virus [11]) was 0.0019 µM. The Activity (Hepatitis C virus [12]) was “Active”, the Activity [13] was “Non-Toxic” and the clearance [14] was 1.09 L/h/kg. The AUC(0-t) at 72 h [15] was 9.59 µg·h/mL, the Vd [16] was 49.2 L/kg and the Activity (Hepatitis C virus [17]) was “Dose-dependent effect”. It also gave a Tmax [18] of 3.08 h, a Cmax [19] of 0.501 µg/mL and a concentration at 72 h [20] of 0.00069 µg/mL. For the same molecule, the selectivity ratio [21] was 671, the Activity [22] was “Non-Toxic” and the half-life [23] was 12.8 h. For the same molecule, the bioavailability [24] was 59%.
